In ChEMBL document CHEMBL4177755, “Combating Drug-Resistant Fungi with Novel Imperfectly Amphipathic Palindromic Peptides” (J Med Chem, 2018):
In brackets after ≈: the same amount, converted by molar mass. Activity calls are given as the source filed them. The calls are words filed in the database; no cut-off is given here.

What was measured:
Candida albicans [1] = assay: Antifungal activity against Candida albicans cgmcc 2.2086 after 48 hrs by broth microdilution method; format: functional; settings: cgmcc 2.2086, 48 h
Outline: (§1)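 Modified CLSI M27-A2 broth microdilution. Yeast at (0.5−1) × 10^3 CFU/mL in MOPS-buffered RPMI 1640 was mixed 1:1 with peptide serially diluted in 0.2% BSA and incubated 48 h at 28 °C. Absorbance was read at 492 nm; MIC is the lowest concentration inhibiting 95% of growth. Triplicate, three biological replicates.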

Candida albicans [2] = assay: Antifungal activity against Candida albicans SP3931 after 48 hrs by broth microdilution method; format: functional; settings: SP3931, 48 h; outline: as §1
Candida albicans [3] = assay: Antifungal activity against Candida albicans SP3903 after 48 hrs by broth microdilution method; format: functional; settings: SP3903, 48 h; outline: as §1
Candida albicans [4] = assay: Antifungal activity against Candida albicans SP3902 after 48 hrs by broth microdilution method; format: functional; settings: SP3902, 48 h; outline: as §1
Candida albicans [5] = assay: Antifungal activity against Candida albicans SP3876 after 48 hrs by broth microdilution method; format: functional; settings: SP3876, 48 h; outline: as §1
Candida albicans [6] = assay: Antifungal activity against Candida albicans isolated from alveolar fluid after 48 hrs by broth microdilution method; format: functional; outline: as §1
Candida albicans [7] = assay: Antifungal activity against fluconazole-resistant Candida albicans 56452 after 48 hrs by broth microdilution method; format: functional; settings: Candida albicans, 56452, 48 h; outline: as §1
Candida albicans [8] = assay: Antifungal activity against fluconazole-resistant Candida albicans 56214 after 48 hrs by broth microdilution method; format: functional; settings: Candida albicans, 56214, 48 h; outline: as §1
Candida albicans [9] = assay: Antifungal activity against Candida albicans 14936 after 48 hrs by broth microdilution method; format: functional; settings: Candida albicans, 14936, 48 h; outline: as §1
Candida albicans [10] = assay: Antifungal activity against fluconazole-resistant Candida albicans 17546 after 48 hrs by broth microdilution method; format: functional; settings: Candida albicans, 17546, 48 h; outline: as §1
Candida tropicalis [11] = assay: Antifungal activity against Candida tropicalis cgmcc 2.1975 after 48 hrs by broth microdilution method; format: functional; settings: cgmcc 2.1975, 48 h
Outline: (§2)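 Modified CLSI M27-A2 broth microdilution. Yeast were suspended in MOPS-buffered RPMI 1640 at a final (0.5−1) × 10^3 CFU/mL and mixed 1:1 with peptide serially diluted in 0.2% BSA. Plates were incubated 48 h at 28 °C and read at A492. MIC is the lowest concentration giving 95% inhibition. Run in triplicate with three biological replicates.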

Pichia kudriavzevii [12] = assay: Antifungal activity against Candida krusei cgmcc 2.1857 after 48 hrs by broth microdilution method; format: functional; settings: cgmcc 2.1857, 48 h; outline: as §2
Candida parapsilosis [13] = assay: Antifungal activity against Candida parapsilosis cgmcc 2.3989 after 48 hrs by broth microdilution method; format: functional; settings: Lodderomyces parapsilosis, cgmcc 2.3989, 48 h; outline: as §2
Candida albicans [14] = assay: Fungicidal activity against Candida albicans cgmcc 2.2086 after 96 hrs; format: functional; settings: cgmcc 2.2086, 96 h, read-out: MFC99.9
Outline: (§3)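 After the 48 h, 28 °C broth microdilution in MOPS-buffered RPMI 1640 (inoculum (0.5−1) × 10^3 CFU/mL), 50 μL from each well was plated on YM agar for a further 48 h at 28 °C. MFC is the lowest concentration killing at least 99.9% of cells. Triplicate, three biological replicates.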

Candida albicans [15] = assay: Fungicidal activity against Candida albicans SP3931 after 96 hrs; format: functional; settings: SP3931, 96 h, read-out: MFC99.9; outline: as §3
Candida albicans [16] = assay: Fungicidal activity against Candida albicans SP3903 after 96 hrs; format: functional; settings: SP3903, 96 h, read-out: MFC99.9; outline: as §3
Candida albicans [17] = assay: Fungicidal activity against Candida albicans SP3902 after 96 hrs; format: functional; settings: SP3902, 96 h, read-out: MFC99.9; outline: as §3
Candida albicans [18] = assay: Fungicidal activity against Candida albicans SP3876 after 96 hrs; format: functional; settings: SP3876, 96 h, read-out: MFC99.9; outline: as §3
Candida albicans [19] = assay: Fungicidal activity against Candida albicans isolated from alveolar fluid after 96 hrs; format: functional; settings: read-out: MFC99.9; outline: as §3
Candida albicans [20] = assay: Fungicidal activity against fluconazole-resistant Candida albicans 56452 after 96 hrs; format: functional; settings: Candida albicans, 56452, 96 h; read-out: MFC99.9; outline: as §3
Candida albicans [21] = assay: Fungicidal activity against fluconazole-resistant Candida albicans 56214 after 96 hrs; format: functional; settings: Candida albicans, 56214, 96 h; read-out: MFC99.9; outline: as §3
Candida albicans [22] = assay: Fungicidal activity against Candida albicans 14936 after 96 hrs; format: functional; settings: Candida albicans, 14936, 96 h; read-out: MFC99.9; outline: as §3
Candida albicans [23] = assay: Fungicidal activity against fluconazole-resistant Candida albicans 17546 after 96 hrs; format: functional; settings: Candida albicans, 17546, 96 h; read-out: MFC99.9; outline: as §3
Candida tropicalis [24] = assay: Fungicidal activity against Candida tropicalis cgmcc 2.1975 after 96 hrs; format: functional; settings: cgmcc 2.1975, 96 h, read-out: MFC99.9
Outline: (§4)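 Wells from the 48 h, 28 °C RPMI 1640/MOPS microdilution plates were plated on YM agar and incubated a further 48 h at 28 °C. MFC is the lowest concentration killing at least 99.9% of cells. Run in triplicate with three biological replicates.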

Pichia kudriavzevii [25] = assay: Fungicidal activity against Candida krusei cgmcc 2.1857 after 96 hrs; format: functional; settings: cgmcc 2.1857, 96 h, read-out: MFC99.9; outline: as §4
Candida parapsilosis [26] = assay: Fungicidal activity against Candida parapsilosis cgmcc 2.3989 after 96 hrs; format: functional; settings: Lodderomyces parapsilosis, cgmcc 2.3989, 96 h; read-out: MFC99.9; outline: as §4
Candida albicans [27] = assay: Antifungal activity against Candida albicans cgmcc 2.2086 in presence of NaCl by broth dilution method; format: functional
Candida albicans [28] = assay: Antifungal activity against Candida albicans cgmcc 2.2086 in presence of KCl by broth dilution method; format: functional
Candida albicans [29] = assay: Antifungal activity against Candida albicans cgmcc 2.2086 in presence of NH4Cl by broth dilution method; format: functional
Candida albicans [30] = assay: Antifungal activity against Candida albicans cgmcc 2.2086 in presence of MgCl2 by broth dilution method; format: functional
Candida albicans [31] = assay: Antifungal activity against Candida albicans cgmcc 2.2086 in presence of CaCl2 by broth dilution method; format: functional
Candida albicans [32] = assay: Antifungal activity against Candida albicans cgmcc 2.2086 in presence of ZnCl2 by broth dilution method; format: functional
Candida albicans [33] = assay: Antifungal activity against Candida albicans cgmcc 2.2086 in presence of FeCl3 by broth dilution method; format: functional
Candida albicans [34] = assay: Antifungal activity against Candida albicans cgmcc 2.2086 in presence of 12.5% human heat-inactivated serum by broth dilution method; format: functional
Candida albicans [35] = assay: Antifungal activity against Candida albicans cgmcc 2.2086 in presence of 25% human heat-inactivated serum by broth dilution method; format: functional
Candida albicans [36] = assay: Antifungal activity against Candida albicans cgmcc 2.2086 in presence of 50% human heat-inactivated serum by broth dilution method; format: functional
Lipid bilayer [37] = assay: Binding affinity to phosphatidylcholine/cholesterol large unilamellar vesicle assessed as induction of calcein leakage at 2 to 32 uM after 15 mins by spectrofluorophotometric method; settings: 0.25 h
Outline: (§5)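 Large unilamellar vesicles were made from PG/CL/PE (2:1:7), PC/PE/PI/ergosterol (5:4:1:2) or PC/cholesterol (10:1), loaded with 70 mM calcein in Tris/NaCl/EDTA buffer at pH 7.4, frozen and thawed 20 times, and extruded through 100 nm filters. Free dye was removed by gel filtration, and peptide-induced calcein release was measured.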

Lipid bilayer [38] = assay: Binding affinity to phosphatidylcholine/phosphatidylethanolamine/phosphatidylinositol/ergosterol large unilamellar vesicle assessed as induction of calcein leakage at 2 to 32 uM after 15 mins by spectrofluorophotometric method; outline: as §5
Candida albicans [39] = assay: Disruption of cytoplasmic membrane electrical potential in Candida albicans cgmcc 2.2086 at MFC after 800 secs by DiSC3-5 dye-based fluorescence spectrophotometric method; format: functional, organism-based
Outline: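 Cells were loaded with the membrane potential-sensitive dye DiSC3-5, and its release on peptide treatment (various concentrations, including 1× MBC/MFC) was monitored as increasing fluorescence over 800 s.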

Candida albicans [40] = assay: Antifungal activity against Candida albicans 58288 after 48 hrs by broth microdilution method; format: functional; settings: Candida albicans, 58288, 48 h; outline: as §1
Candida albicans [41] = assay: Fungicidal activity against Candida albicans 58288 after 96 hrs; format: functional; settings: Candida albicans, 58288, 96 h; read-out: MFC99.9; outline: as §3

## OC(Cn1cncn1)(Cn1cncn1)c1ccc(F)cc1F [FLUCONAZOLE]
Candida albicans [1]
  MIC95: 1 µM (≈ 0.306 µg/mL)
Candida albicans [2]
  MIC95: 1 µM (≈ 0.306 µg/mL)
Candida albicans [3]
  MIC95: 16 µM (≈ 4.9 µg/mL)
Candida albicans [4]
  MIC95: 16 µM (≈ 4.9 µg/mL)
Candida albicans [5]
  MIC95: > 64 µM
Candida albicans [6]
  MIC95: 2 µM (≈ 0.613 µg/mL)
Candida albicans [7]
  MIC95: > 64 µM
Candida albicans [8]
  MIC95: > 64 µM
Candida albicans [9]
  MIC95: 32 µM (≈ 9.8 µg/mL)
Candida albicans [10]
  MIC95: > 64 µM
Candida tropicalis [11]
  MIC95: 4 µM (≈ 1.23 µg/mL)
Pichia kudriavzevii [12]
  MIC95: 64 µM (≈ 19.6 µg/mL)
Candida parapsilosis [13]
  MIC95: 4 µM (≈ 1.23 µg/mL)
Candida albicans [14]
  MFC: 2 µM (≈ 0.613 µg/mL)
Candida albicans [15]
  MFC: 64 µM (≈ 19.6 µg/mL)
Candida albicans [16]
  MFC: 64 µM (≈ 19.6 µg/mL)
Candida albicans [17]
  MFC: > 64 µM
Candida albicans [18]
  MFC: > 64 µM
Candida albicans [19]
  MFC: 8 µM (≈ 2.45 µg/mL)
Candida albicans [20]
  MFC: > 64 µM
Candida albicans [21]
  MFC: > 64 µM
Candida albicans [22]
  MFC: > 64 µM
Candida albicans [23]
  MFC: > 64 µM
Candida tropicalis [24]
  MFC: 32 µM (≈ 9.8 µg/mL)
Pichia kudriavzevii [25]
  MFC: 64 µM (≈ 19.6 µg/mL)
Candida parapsilosis [26]
  MFC: 8 µM (≈ 2.45 µg/mL)
Candida albicans [27]
  MIC: 1 µM
Candida albicans [28]
  MIC: 1 µM
Candida albicans [29]
  MIC: 1 µM
Candida albicans [30]
  MIC: 1 µM
Candida albicans [31]
  MIC: 1 µM
Candida albicans [32]
  MIC: 1 µM
Candida albicans [33]
  MIC: 1 µM
Candida albicans [34]
  MIC: 1 µM
Candida albicans [35]
  MIC: 1 µM
Candida albicans [36]
  MIC: 2 µM
Lipid bilayer [37]
  Activity: Not Active
Lipid bilayer [38]
  Activity: inactive
Candida albicans [39]
  Activity: inactive
Candida albicans [40]
  MIC95: 8 µM (≈ 2.45 µg/mL)
Candida albicans [41]
  MFC: > 64 µM
